# Assay outcomes (PubChem)
# ALR H2O2 inh – human ALR oxidase inhibition via reduced H2O2. purified ALR, DTT oxidation, H2O2 HRP-luminol luminescence. inhibition, % (concentration not given with the values). 290,000 tested, 3.8% active;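 active = mean replicate inhibition above about 79%, with every replicate also reaching it, limit read from the data; inconclusive = only one of the two criteria met; inactive = mean below limit and not every replicate reaching it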
# Rtt109 HAT inh – blocks Candida albicans Rtt109/Vps75 acetyltransferase activity; Q5AAJ8; purified Rtt109/Vps75, ThioGlo CoA-SH fluorescence, 4 h; 330,000 tested, 0.16% active; inhibition, % at 34.9 µM;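 active = inhibition of at least 50% in every replicate; inconclusive = best replicate reaches 50% inhibition but some replicates fall short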
# Target sequence (Q5AAJ8 whole entry, looked up): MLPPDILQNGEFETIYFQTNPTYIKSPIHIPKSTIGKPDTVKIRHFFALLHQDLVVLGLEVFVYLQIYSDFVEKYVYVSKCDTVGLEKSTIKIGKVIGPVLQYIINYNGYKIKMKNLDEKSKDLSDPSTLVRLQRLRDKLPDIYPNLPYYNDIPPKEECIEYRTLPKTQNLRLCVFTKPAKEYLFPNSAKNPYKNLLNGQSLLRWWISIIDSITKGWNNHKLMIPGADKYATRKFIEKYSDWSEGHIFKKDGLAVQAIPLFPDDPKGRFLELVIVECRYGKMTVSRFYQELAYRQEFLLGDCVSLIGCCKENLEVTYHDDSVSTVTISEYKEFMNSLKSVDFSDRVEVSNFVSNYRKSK
# M18AAP inhibitor – PfM18AAP enzyme inhibition | recombinant PfM18AAP, H-Glu-NHMec fluorogenic cleavage | inhibition, % at 7.35 µM | AID 1822 | 290,000 tested, 1.2% active;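 active = inhibition above the campaign mean inhibition over all tested compounds plus 3 SD, cut at about 28% in these data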;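 also: 0% = plate median of test compound wells and 100% = 2 mM ZnCl2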
# HDAC3 inhib – inhibitors of human histone deacetylase 3; recombinant HDAC3, fluorogenic peptide/trypsin coupled, fluorescence; inhibition, % at 8.3 µM; 320,000 tested, 0.15% active; in the data active = inhibition above about 26%, passing the limit was not always enough; inconclusive = no clear call, values can overlap the other calls
# FAS-TE inh – FAS thioesterase (human) inhibition; AID 602261; 360,000 tested, 0.67% active; recombinant FAS-TE, OMFH fluorogenic substrate, fluorescence endpoint; P49327; inhibition, % at 15 µM;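 active = compounds whose normalised, plate-corrected inhibition of enzyme fluorescence in the single-dose primary screen is 50% or more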;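 also: 0% = DMSO with enzyme and 100% = substrate without enzyme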
# UCH37 inh – blocks the human deubiquitinase UCH37; Q9Y5K5; AID 588478; inhibition, % (concentration not given with the values); 330,000 tested, 0.33% active; purified proteasome/UCH37, Ub-AMC cleavage fluorescence;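 active = mean inhibition over replicate wells above about 20%, limit read from the data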;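 also: 0% = compound-free wells with enzyme and 100% = wells lacking proteasome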
# Target sequence (Q9Y5K5 whole entry, looked up): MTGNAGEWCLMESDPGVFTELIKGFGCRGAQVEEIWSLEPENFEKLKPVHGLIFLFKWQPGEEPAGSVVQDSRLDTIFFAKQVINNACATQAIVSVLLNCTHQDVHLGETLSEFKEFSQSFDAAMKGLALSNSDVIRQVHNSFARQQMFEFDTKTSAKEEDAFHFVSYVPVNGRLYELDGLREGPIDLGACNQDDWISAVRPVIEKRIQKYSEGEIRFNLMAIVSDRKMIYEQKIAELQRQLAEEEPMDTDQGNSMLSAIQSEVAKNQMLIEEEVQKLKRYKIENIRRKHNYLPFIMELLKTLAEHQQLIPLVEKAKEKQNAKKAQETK
#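 system = Proteasome-associated human UCH37 deubiquitinase | amount = 0.15 nM proteasome as dispensed | medium = pH 7.4 Tris-HCl (50 mM) with ovalbumin, ATP-MgCl2, DTT | incubation = 30 min preincubation with enzyme, 25 min cleavage at room temperature | detection = AMC fluorescence 355/460 nm | read-out basis = percent inhibition | controls = no-proteasome and no-compound wells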
# * = called active by the depositor; i = inactive; ? = inconclusive; / = not tested or not shown. A selection: hits, their analogues and other compounds. The true share with any hit is near 4.6%.
SMILES,ALR H2O2 inh,Rtt109 HAT inh,M18AAP inhibitor,HDAC3 inhib,FAS-TE inh,UCH37 inh
Cc1cc([N+](=O)[O-])nn1CCCC(=O)N1CCN(c2ccc(F)cc2)CC1,55.4,11.8,-1.8,2.6,12.9,1.2
Cc1cc(NC(=O)Nc2cc(Cl)ccc2C)no1,24.5,3.4,-2.2,-1.8,-0.5,2.7
O=C(Nc1ccc(Nc2ccccc2)cc1)C1CC1,99.7*,/,-0.8,-2.1,-0.8,0.5
Cc1cccc(N2CCN(C(=O)c3ccc(CS(=O)Cc4cccc(Cl)c4)o3)CC2)c1C (stereo unspecified),99.5*,26.6,-7.7,-2.1,20.9,-0.5
COc1cccc(C(=O)ON=Cc2ccc(Sc3ccc(C)cc3)nc2)c1,/,/,/,/,/,-9.1
CC(=O)/C(=N/Nc1ccccc1)N1CCOCC1,99.0*,9.1,3.7,5.4,-6.5,/
CCOC(=O)c1c(NC(=O)CCc2ccc(CC)o2)sc(C)c1C,97.5*,-0.7,-16.8,0.4,24.2,-2.5
Cc1cccc[n+]1CC(=O)/C=C1\N(C)c2ccccc2C1(C)C,-38.5,21.0,-1.5,7.6,-10.6,17.1
COc1ccc(NC(=O)Nc2ccc3nccnc3c2)cc1,99.8*,-11.6,5.0,0.4,0.8,2.0
Cc1ccc2occ(C=NNC(=O)c3ccc(O)cc3)c(=O)c2c1,/,/,/,/,/,-21.8
O=C(NOCc1ccccc1)c1ccc([N+](=O)[O-])cc1,-7.3,1.7,/,-1.0,13.2,1.5
COc1ccc(CN(CCN(C)C)c2ccccn2)cc1,-2.4,-6.9,-1.9,-2.2,-2.8,-4.6
S=C(Nc1ccccc1)N1CCCCC1,-5.1,-3.1,3.7,?,-5.9,0.9
COc1ccc([N+](=O)[O-])cc1C=NNC(=O)c1nonc1N,/,/,/,/,/,0.3
Cc1cccc(CCNC(=O)COc2cc(=O)n(C)c3ccccc23)c1,-20.1,-13.4,3.9,9.2,2.2,1.0
Nc1ccc(SCc2cccnc2)cc1,99.6*,0.2,4.6,-0.5,-5.1,1.4
CCN1CCN(C(=O)c2cc3c(-c4ccc(Cl)cc4)nn(C)c3s2)CC1,97.8*,19.2,1.1,-3.0,-4.6,-18.6
CC(C)(C)C(=O)ON=C(N)c1ccc(Oc2cc(Cl)cc(Cl)c2)c([N+](=O)[O-])c1,/,/,/,/,/,5.3
FC(F)Oc1ccc(C=NNC(=S)Nc2cc(C(F)(F)F)ccc2Cl)cc1,/,/,/,/,/,1.1
Nc1cc(=O)[nH]c(SCC(=O)Nc2ccc3c(c2)CCC3)n1,90.0*,1.7,-0.8,2.5,-3.2,3.5
Cn1ccnc1SCC(=O)Nc1ccc2c(c1)COC2=O,99.2*,2.1,1.4,-2.5,-3.3,2.8
O=S(=O)(Nc1ccc(O)c2ccccc12)c1cccs1,98.8*,22.6,21.6,-0.8,-0.8,2.2
CC(=O)Nc1ccc(S(=O)(=O)Nc2nc3ccccc3nc2Nc2ccccc2)cc1,/,0.9,-3.5,-30.0,-1.3,-4.7
COc1cc(/C(C)=N/NC(=O)CN2CCN(S(=O)(=O)c3ccc(C)cc3)CC2)ccc1O,98.3*,2.6,1.9,-4.9,2.2,/
O=C(N/N=C\c1ccc(-c2ccccc2[N+](=O)[O-])o1)C1COc2cc3ccccc3cc2O1 (stereo unspecified),-3.0,-13.7,5.3,13.7,3.7,/
SMILES,ALR H2O2 inh,Rtt109 HAT inh,M18AAP inhibitor,HDAC3 inhib,FAS-TE inh,UCH37 inh
O=C(NN=Cc1cccnc1)C1CCCN(S(=O)(=O)c2ccccc2)C1 (stereo unspecified),/,/,/,/,/,1.9
Cc1cc(C)n(CCC(=O)NN=Cc2ccccc2O)n1,/,/,/,/,/,-55.5
O=C1CSC(=Nc2ccccc2[N+](=O)[O-])N1,-9.9,/,0.1,-4.8,-10.7,29.4*
CCN(CCCNC(=O)C1CCCN(S(=O)(=O)c2cnc[nH]2)C1)c1ccccc1 (stereo unspecified),97.5*,-3.6,4.0,1.0,-7.4,4.7
COc1ccnc(-n2cccc2C=NO)c1C#N,/,/,/,/,/,2.9
Cn1nnnc1NCc1ccc(Cl)cc1,/,12.4,0.2,-0.2,-6.5,-1.8
CC(=NO)C(C)(C)Nc1ccc(Cl)cc1,/,/,/,/,/,2.4
COc1cccc(C=NNC(=O)CNC(=O)/C=C\c2ccccc2)c1O,/,/,/,/,/,4.6
NC(=O)COc1ccc(C=NNS(=O)(=O)c2ccccc2)cc1,/,/,/,/,/,-0.3
Cc1c(O)c(CN(C)C)cc2c1oc(=O)c1ccccc12,96.6*,0.7,1.0,0.8,-5.2,2.9
CCOc1cc(/C=C/c2cc(C(=O)O)c3ccccc3n2)ccc1O,88.6*,8.8,15.0,11.5,-12.2,4.0
ON=C1C2C3C(Br)C4C5CC(C1C53)C24 (stereo unspecified),/,/,/,/,/,1.3
CN(C)c1ccc(NC(=O)CC(NCc2ccccn2)C(=O)O)cc1 (stereo unspecified),99.9*,3.9,-4.4,-4.0,-10.4,2.1
Cc1ccc(-c2nc(CS(=O)CC(=O)NC3CCCC(C)C3C)c(C)o2)cc1 (stereo unspecified),99.1*,0.4,0.0,-2.1,4.7,1.5
CCCCN1C(N)=NC[C@@H]1Cc1ccc(O)cc1,55.7,-2.0,/,11.9,-12.4,-1.5
O=C(NN=Cc1ccc(O)c([N+](=O)[O-])c1)C1CC1(c1ccccc1)c1ccccc1 (stereo unspecified),/,/,/,/,/,9.5
COc1cccc(C(=O)Nc2nnc(S(=O)(=O)N(C)Cc3ccc(F)cc3)s2)c1,84.2*,9.3,-7.1,9.7,6.8,2.8
CC(O)CC(C(=O)NNc1ccccc1)C(=O)NNc1ccccc1 (stereo unspecified),99.1*,-2.1,11.3,0.1,1.4,3.4
COc1ccc(NCc2ccc([N+](=O)[O-])s2)c(OC)c1,97.9*,4.3,12.0,4.7,-8.7,12.8
O=C(C1CCCC1)N1CCCC(Nc2ccc(F)cc2)C1 (stereo unspecified),98.7*,-20.9,3.0,2.4,1.6,5.2
Cc1c(Cl)c([N+](=O)[O-])nn1CC(=O)N1CCc2ccccc2C1,-38.5,-3.2,-2.0,-4.1,50.6*,3.6
CCN(CC)CCC(=O)N1c2ccccc2Sc2ccc(Cl)cc21,64.0,17.4,/,-3.5,0.9,2.8
Cc1ccc(S(=O)(=O)Nc2ccc(N(C)C)cc2)cc1,98.9*,7.8,-9.4,5.2,-2.3,6.8
O=c1c2ccccc2nc2c3ccccc3c(NCc3ccco3)nn12,90.8*,-3.9,-0.5,-3.3,2.5,/
CCCc1sc(NN=Cc2ccccn2)nc1-c1ccc(Br)cc1,/,/,/,/,/,-4.1
CCN(CC)c1ccc(CNc2nc3ccccc3n2C(C)C)cc1,/,3.9,-6.7,1.7,2.8,-0.9
